Test results published in ChEMBL document CHEMBL4049387, “Combination of l-Carnitine with Lipophilic Linkage-Donating Gemcitabine Derivatives as Intestinal Novel Organic Cation Transporter 2-Targeting Oral Prodrugs” (J Med Chem, 2017).

Legend:
[1] = tested on: Heart; assay: Drug uptake in mouse heart at 102 mg/kg, po administered as single dose at 0.5 hrs post dose; format: ADME, organism-based; details: in vivo
Method in brief: (§1)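 Mice, three per time point, single oral dose of 102 mg/kg (equivalent to 50 mg/kg gemcitabine). Heart, liver, spleen, lung, kidney and brain collected at 0.16, 0.5 and 2 h, rinsed in saline. 0.3 g tissue homogenized 1 min in 1 mL saline, spun 13,000 rpm 4 °C 5 min. Gemcitabine measured in supernatant.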

[2] = Terminal half-life in Wistar rat at 50 mg/kg, po administered as single dose by UPLC-MS/MS method; format: ADME, organism-based; details: in vivo, read-out: beta t1/2 (converted)
Method in brief: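 Wistar rats, six per group, single oral dose equivalent to 50 mg/kg gemcitabine; separate group given gemcitabine iv at 7.5 mg/kg. Oral sampling at 5, 10, 15, 30 min and 1, 2, 4, 6, 8, 12, 24 h; iv at 15, 30 min and 2, 4, 8, 12, 24 h. Blood into THU-pretreated heparinized tubes, centrifuged 3000 × g 15 min, plasma at -80 °C. Prodrug and gemcitabine quantified by UPLC-MS/MS. F = AUCpo×Div/AUCiv/Dpo×100%.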

[3] = tested on: Caco-2; assay: Ratio of IC50 for cytotoxicity against human Caco2 cells in presence of L-carnitine to IC50 for cytotoxicity against human Caco2 cells in absence of L-carnitine; format: functional
[4] = tested on: Heart; assay: Drug uptake in mouse heart at 102 mg/kg, po administered as single dose at 2 hrs post dose; format: ADME, organism-based; details: in vivo; method in brief: as §1
[5] = tested on: Spleen; assay: Drug uptake in mouse spleen at 102 mg/kg, po administered as single dose at 0.5 hrs post dose; format: ADME, organism-based; details: in vivo; method in brief: as §1
[6] = tested on: Caco-2; assay: Cytotoxicity against human Caco2 cells assessed as decrease in cell viability after 48 hrs by MTT assay; format: functional, cell-based; details: Caco-2, 48 h
Method in brief: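 BxPC-3 and Caco-2 cells exposed to compounds for 48 h. Viability read by MTT assay kit. IC50 calculated from dose-response.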

[7] = tested on: Mus musculus; assay: Toxicity in Kunming mouse assessed as inflammatory infiltrates in cardiac muscle at 102 mg/kg, po administered once daily for 14 days by hematoxylin/eosin staining based optical microscopic analysis; format: organism-based; details: in vivo, 336 h
Method in brief: (§2)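 Kunming mice, four per group, dosed orally once daily for 14 days with 102 mg/kg or saline control; body weight recorded every other day. Heart, liver, spleen, lung and kidney fixed in 10% buffered formalin, paraffin-embedded, sectioned, stained with hematoxylin and eosin, and examined by optical microscopy.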

[8] = Half life in rat hepatic homogenates at 5 uM by HPLC method; format: ADME, tissue-based, Liver
Method in brief: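 Compound at 5 µM final in rat plasma, 20% rat hepatic homogenate or 20% rat intestinal homogenate at 37 °C for 24 h. Homogenates made by homogenizing 0.3 g saline-washed tissue in 1 mL saline, spun 13,000 rpm 4 °C 5 min. Sampled at intervals, analysed by HPLC. t1/2 = 0.693/k.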

[9] = tested on: Mus musculus; assay: Toxicity in Kunming mouse assessed as fibrosis in kidney at 102 mg/kg, po administered once daily for 14 days by hematoxylin/eosin staining based optical microscopic analysis; format: organism-based; details: in vivo, 336 h; method in brief: as §2
[10] = tested on: Mus musculus; assay: Toxicity in Kunming mouse assessed as […] degeneration in kidney at 102 mg/kg, po administered once daily for 14 days by hematoxylin/eosin staining based optical microscopic analysis; format: organism-based; details: in vivo, 336 h; method in brief: as §2
[11] = tested on: Mus musculus; assay: Toxicity in Kunming mouse assessed as fibrosis in cardiac muscle at 102 mg/kg, po administered once daily for 14 days by hematoxylin/eosin staining based optical microscopic analysis; format: organism-based; details: in vivo, 336 h; method in brief: as §2
[12] = tested on: OCTN2; assay: Ratio of drug transport in OCTN2 (unknown origin) expressing HEK293 cells assessed as transporter-mediated drug uptake at 25 uM to drug uptake in HEK293 cells at 25 uM; format: ADME, cell-based; details: human, HEK293 cells expressing OCTN2, against HEK293 cells
Method in brief: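 OCTN2-transfected HEK293 cells and mock HEK293 cells incubated with 25 µM compound at 37 °C for 15 min, then cellular uptake measured; n = 2.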

[13] = tested on: Mus musculus; assay: Toxicity in Kunming mouse assessed as inflammatory infiltrates in hepatocytes at 102 mg/kg, po administered once daily for 14 days by hematoxylin/eosin staining based optical microscopic analysis; format: organism-based; details: in vivo, 336 h; method in brief: as §2
[14] = target: T1, Organic cation/carnitine transporter 2 (Homo sapiens, UniProt O76082); assay: Ratio of drug transport assessed as OCTN2 transporter mediated drug uptake in human Caco2 cells at 1 to 800 uM in presence of Na+ to drug transport assessed as OCTN2 transporter mediated drug uptake in human Caco2 cells at 1 to 800 uM in presence of N-methyl-D-glucamine; format: ADME, cell-based; details: caco-2, 800 µM
T1 sequence (O76082 whole entry): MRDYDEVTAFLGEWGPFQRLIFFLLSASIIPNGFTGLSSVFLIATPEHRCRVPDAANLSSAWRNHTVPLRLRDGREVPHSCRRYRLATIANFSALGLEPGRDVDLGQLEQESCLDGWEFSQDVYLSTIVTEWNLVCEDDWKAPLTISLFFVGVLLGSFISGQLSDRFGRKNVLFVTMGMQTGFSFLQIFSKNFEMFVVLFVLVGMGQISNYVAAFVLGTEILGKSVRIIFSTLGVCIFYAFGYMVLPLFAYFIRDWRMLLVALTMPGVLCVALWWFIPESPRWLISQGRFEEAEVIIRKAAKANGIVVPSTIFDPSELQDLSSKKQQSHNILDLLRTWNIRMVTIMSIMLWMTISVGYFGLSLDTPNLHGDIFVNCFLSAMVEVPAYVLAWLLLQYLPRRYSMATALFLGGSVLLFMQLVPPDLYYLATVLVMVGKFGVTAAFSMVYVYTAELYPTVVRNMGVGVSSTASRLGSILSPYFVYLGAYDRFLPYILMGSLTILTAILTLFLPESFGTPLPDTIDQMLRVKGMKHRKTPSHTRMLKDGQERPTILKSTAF

[15] = tested on: Mus musculus; assay: Toxicity in Kunming mouse assessed as […] degeneration in spleen at 102 mg/kg, po administered once daily for 14 days by hematoxylin/eosin staining based optical microscopic analysis; format: organism-based; details: in vivo, 336 h; method in brief: as §2
[16] = tested on: Mus musculus; assay: Toxicity in Kunming mouse assessed as fibrosis in spleen at 102 mg/kg, po administered once daily for 14 days by hematoxylin/eosin staining based optical microscopic analysis; format: organism-based; details: in vivo, 336 h; method in brief: as §2
[17] = Half life in pH 1.2 phosphate buffer at 5 uM by HPLC method; format: physicochemical
Method in brief: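 Compound dissolved at 5 µM in phosphate buffer (pH 1.2, 6.8 or 7.4), held at 37 °C for 24 h. Aliquots taken at intervals and analysed by HPLC. t1/2 = 0.693/k from linear regression of pseudo-first-order kinetics.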

- Drug uptake [1]: Active
- half-life [2]: 6.8 h
- Drug uptake [4]: Not Active
- Drug uptake [5]: Active
- half-life at 5 µM [8]: 17.4 h
- uptake ratio at 25 µM [12]: 3 to 8
- Ratio [14]: 2 to 10
- half-life at 5 µM [17]: 4.4 h
SMILES: C[N+](C)(C)CC(CC(=O)[O-])OC(=O)CCCCC(=O)Nc1ccn([C@@H]2O[C@H](CO)[C@@H](O)C2(F)F)c(=O)n1 (some centres not stated)
- Ratio IC50 [3]: 8
- IC50 [6]: 40.9 µM
- Activity [7]: Non-Toxic
- Activity [9]: Non-Toxic
- Activity [10]: Non-Toxic
- Activity [11]: Non-Toxic
- Activity [13]: Non-Toxic
- Activity [15]: Non-Toxic
- Activity [16]: Non-Toxic
